Paper PMC9435035 (ACS Omega, 2022)

Assays:
[1] = test system: streptozotocin-induced diabetic Wistar rats; experiment: lipid profile in streptozotocin-induced diabetes; format: in vivo, Wistar albino rats; conditions: STZ-diabetic rats
Procedure, shortened: (§1)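 STZ-diabetic Wistar rats (n = 8 per group) received test compound at 10 or 20 mg/kg p.o., or glibenclamide 500 μg/kg p.o., once daily for 28 days; controls received vehicle. On day 28, rats were anesthetised with pentobarbital sodium (35 mg/kg) and blood was drawn by cardiac puncture. Serum ALP, SGPT, SGOT, LDL, HDL, TG, total cholesterol, creatinine and insulin were measured. Means ± SEM, one-way ANOVA with Dunnett's test.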

[2] = body weight of STZ-induced diabetic rats; format: in vivo, Wistar albino rats; conditions: for body weight, day 1: day 1, in g (unit assumed); for body weight, day 7: day 7, in g (unit assumed); for body weight, day 14: day 14, in g (unit assumed); for body weight, day 21: day 21, in g (unit assumed); for body weight, day 28: day 28, in g (unit assumed)
Procedure, shortened: (§2)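 Male Wistar albino rats (170–200 g, 8–10 weeks), fasted overnight, given STZ 50 mg/kg i.p. in 0.1 M citrate buffer, then 10% glucose for 3 days. Tail-vein glucose by glucometer at 72 h; >250 mg/dL counted as diabetic. Body weight and blood glucose on days 1, 7, 14, 21 and 28. Means ± SEM, one-way ANOVA with Dunnett's test.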

[3] = test system: overnight fasted normal rats; experiment: oral glucose tolerance test; format: in vivo, Wistar albino rats; conditions: OGTT, glucose 3 g/kg oral
[4] = test system: streptozotocin-induced diabetic Wistar rats; experiment: serum profile; format: in vivo, Wistar albino rats; conditions: STZ-diabetic rats; for (ALP) IU / (SGOT) IU / (SGPT) IU: serum
Procedure, shortened: as §1

[5] = test system: Balb/C mice; experiment: acute toxicity study in mice; format: in vivo
Procedure, shortened: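 Two-phase modified Lorke protocol in Balb/C mice (20–25 g), four per group. Phase 1: control given Tween-80 (2%); other groups received oral test compound at 100, 500 or 1000 mg/kg. Phase 2: oral doses of 1250, 1500 and 2000 mg/kg. Animals observed for the first 24 h, then daily for 2 weeks for diarrhea, convulsions, lethargy, sleeping, salivation and tremors, with mortality monitored.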

[6] = biological target: α-glucosidase (Saccharomyces cerevisiae, UniProt P53341); experiment: α-glucosidase inhibitory activity; format: biochemical; conditions: read-out: glucosidase inhibition IC50 ± SEM; mean ± SEM
[7] = test system: streptozotocin-induced diabetic Wistar rats; experiment: antidiabetic activity: blood glucose in STZ-induced diabetes; format: in vivo, Wistar albino rats
Procedure, shortened: as §2

Chain of α-glucosidase (P53341 whole entry): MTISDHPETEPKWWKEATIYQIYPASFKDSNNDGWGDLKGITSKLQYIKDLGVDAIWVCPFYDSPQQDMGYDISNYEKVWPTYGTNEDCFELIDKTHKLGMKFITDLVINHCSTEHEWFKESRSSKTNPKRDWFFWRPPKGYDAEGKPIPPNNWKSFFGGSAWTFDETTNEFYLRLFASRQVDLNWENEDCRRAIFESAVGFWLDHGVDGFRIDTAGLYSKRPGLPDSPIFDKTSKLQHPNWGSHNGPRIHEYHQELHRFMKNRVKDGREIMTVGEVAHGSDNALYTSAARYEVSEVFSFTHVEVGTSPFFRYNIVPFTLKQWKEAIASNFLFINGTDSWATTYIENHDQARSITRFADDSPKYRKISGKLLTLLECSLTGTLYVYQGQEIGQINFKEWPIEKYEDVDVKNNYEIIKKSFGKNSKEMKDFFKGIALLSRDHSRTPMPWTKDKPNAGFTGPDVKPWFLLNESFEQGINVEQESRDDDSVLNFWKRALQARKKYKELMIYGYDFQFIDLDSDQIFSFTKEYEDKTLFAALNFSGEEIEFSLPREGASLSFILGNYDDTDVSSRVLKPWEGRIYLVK

Work on “2-(4-(Benzyloxy)-3-methoxyphenyl)-4-(p-tolyl)-2,3-dihydrobenzo[b][1,5]thiazepine [12B]” yielded an HDL ([1]; 10 mg/kg for 28 days) of 45.91 ± 2.70 mg/dL, a TG ([1]; 10 mg/kg for 28 days) of 149.81 ± 4.60 mg/dL and an LDL ([1]; 10 mg/kg for 28 days, 10 mg/kg) of 134.89 ± 4.33 mg/dL. The “total CH” value ([1]; 10 mg/kg for 28 days, 10 mg/kg) was 152.11 ± 4.11 mg/dL, the HDL ([1]; 20 mg/kg for 28 days) was 53.24 ± 2.08 mg/dL and the TG ([1]; 20 mg/kg for 28 days) was 117.97 ± 4.01 mg/dL. For the same substance, the LDL ([1]; 20 mg/kg for 28 days, 20 mg/kg) was 113.71 ± 4.16 mg/dL, the “total CH” value ([1]; 20 mg/kg for 28 days, 20 mg/kg) was 136.03 ± 4.39 mg/dL and the “body weight, day 1” value ([2]; 10 mg/kg) was 187.5 ± 4.39. For the same substance, the “body weight, day 7” value ([2]; 10 mg/kg) was 185.1 ± 4.71, the “body weight, day 14” value ([2]; 10 mg/kg) was 184.5 ± 4.06 and the “body weight, day 21” value ([2]; 10 mg/kg) was 187.0 ± 4.39. For the same substance, the “body weight, day 28” value ([2]; 10 mg/kg) was 173.9 ± 4.28, the “body weight, day 1” value ([2]; 20 mg/kg) was 189.7 ± 4.08 and the “body weight, day 7” value ([2]; 20 mg/kg) was 184.7 ± 4.66. For the same substance, the “body weight, day 14” value ([2]; 20 mg/kg) was 187.1 ± 4.11, the “body weight, day 21” value ([2]; 20 mg/kg) was 189.3 ± 4.60 and the “body weight, day 28” value ([2]; 20 mg/kg) was 175.3 ± 5.01. For the same substance, the “blood glucose level, 0 min” value ([3]; dose 10 mg/kg) was 101.67 ± 4.55 mg/dL, the “blood glucose level, 30 min” value ([3]; dose 10 mg/kg) was 121.63 ± 4.56 mg/dL and the “blood glucose level, 60 min” value ([3]; dose 10 mg/kg) was 122.02 ± 4.66 mg/dL. The “blood glucose level, 90 min” value ([3]; dose 10 mg/kg) was 115.31 ± 4.61 mg/dL, the “blood glucose level, 120 min” value ([3]; dose 10 mg/kg) was 114.19 ± 4.61 mg/dL and the “blood glucose level, 0 min” value ([3]; dose 20 mg/kg) was 105.59 ± 4.61 mg/dL. The “blood glucose level, 30 min” value ([3]; dose 20 mg/kg) was 117.38 ± 4.01 mg/dL, the “blood glucose level, 60 min” value ([3]; dose 20 mg/kg) was 117.61 ± 4.60 mg/dL and the “blood glucose level, 90 min” value ([3]; dose 20 mg/kg) was 110.71 ± 4.91 mg/dL. The “blood glucose level, 120 min” value ([3]; dose 20 mg/kg) was 111.21 ± 4.31 mg/dL, the insulin level ([4]; 10 mg/kg for 28 days) was 0.651 ± 0.34 ng/mL and the serum creatinine ([4]; 10 mg/kg for 28 days) was 0.90 ± 0.30 mg/dL. For the same substance, the “(ALP) IU” value ([4]; 10 mg/kg for 28 days) was 215.19 ± 4.10 IU, the “(SGOT) IU” value ([4]; 10 mg/kg for 28 days) was 26.01 ± 2.01 IU and the “(SGPT) IU” value ([4]; 10 mg/kg for 28 days) was 26.53 ± 2.38 IU. The insulin level ([4]; 20 mg/kg for 28 days) was 0.660 ± 0.30 ng/mL, the serum creatinine ([4]; 20 mg/kg for 28 days) was 0.80 ± 0.38 mg/dL and the “(ALP) IU” value ([4]; 20 mg/kg for 28 days) was 205.93 ± 4.67 IU. For the same substance, the “(SGOT) IU” value ([4]; 20 mg/kg for 28 days) was 22.91 ± 2.87 IU, the “(SGPT) IU” value ([4]; 20 mg/kg for 28 days) was 23.35 ± 2.54 IU and the mortality ([5]; maximum oral dose of 2000 mg/kg (b.w.)) was “no mortality”. The “toxic effects (diarrhea, convulsions, lethargy, sleeping, salivation, tremor)” value ([5]; oral up to 2000 mg/kg, observed daily for 2 weeks) was “no toxic effects”, the IC50 [6] was 3.79 ± 0.22 µM and the “blood glucose level, day 1” value ([7]; 10 mg/kg p.o. once daily) was 371.67 ± 4.66 mg/dL. The “blood glucose level, day 7” value ([7]; 10 mg/kg p.o. once daily) was 301.41 ± 4.56 mg/dL, the “blood glucose level, day 14” value ([7]; 10 mg/kg p.o. once daily) was 209.60 ± 4.22 mg/dL and the “blood glucose level, day 21” value ([7]; 10 mg/kg p.o. once daily) was 152.56 ± 4.71 mg/dL. The “blood glucose level, day 28” value ([7]; 10 mg/kg p.o. once daily, day 28, 10 mg/kg) was 138.92 ± 4.67 mg/dL, the “blood glucose level, day 1” value ([7]; 20 mg/kg p.o. once daily) was 369.56 ± 4.56 mg/dL and the “blood glucose level, day 7” value ([7]; 20 mg/kg p.o. once daily) was 237.11 ± 4.39 mg/dL. For the same substance, the “blood glucose level, day 14” value ([7]; 20 mg/kg p.o. once daily) was 167.49 ± 5.02 mg/dL, the “blood glucose level, day 21” value ([7]; 20 mg/kg p.o. once daily) was 131.69 ± 4.77 mg/dL and the “blood glucose level, day 28” value ([7]; 20 mg/kg p.o. once daily, day 28, 20 mg/kg) was 114.74 ± 5.09 mg/dL.
